Results: ChEMBL document CHEMBL6134766, “Design, synthesis, and evaluation of benzhydrylpiperazine-based novel dual COX-2/5-LOX inhibitors with anti-inflammatory and anti-cancer activity” (RSC Med Chem, 2025)
Active and inactive are the calls of the source. The calls are words filed in the database; no cut-off is given here.

How the values were obtained:
Rattus norvegicus [1] = assay: Anti-inflammatory activity in arachidonic acid-induced paw edema Wistar rat model assessed as protection against swelling thickness of paw at 5 mg/kg, po measured after 1 hr by digital vernier caliper (reference value: 0 %); assay type: functional
Rattus norvegicus [2] = assay: Anti-inflammatory activity in carrageenan-induced paw edema Wistar rat model assessed as swelling thickness of paw at 20 mg/kg, po measured after 1 hr by digital vernier caliper (reference value: 8.47 +/- 0.25 millimeter); assay type: functional
[3] = Toxicity in fasting Wistar rat assessed as ulcer score at 20 mg/kg, po via gavage treated for 3 days consecutively by H and E staining based analysis (reference value: 0); assay type: organism-based; details: in vivo, 72 h, time 3 day
Method in brief: (§1)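 Fasted rats, n = 6/group, gavaged once daily for 3 days in 0.3% Na CMC (vehicle control 0.3% CMC); killed under anaesthesia 6 h after day-3 dose; stomachs saline-washed, mucosa examined with hand lens; ulcer score, index and % ulceration by reported scoring; some stomachs formalin-fixed, H&E stained.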

[4] = Acute toxicity in female Wistar rat assessed as detrimental effects up to 500 mg/kg, po measured for 14 days; assay type: organism-based; details: in vivo, 336 h, time 14 day
Method in brief: (§2)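 Followed OECD 423 guideline in healthy female Wistar rats weighing 200–250 g. Animals were housed at 25 ± 2 °C and 45–60% RH on a 12 h light/dark cycle, with free access to water and food.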

Rattus norvegicus [5] = assay: Anti-inflammatory activity in carrageenan-induced paw edema Wistar rat model assessed as increase in IL-10 level in paw tissue at 5 to 20 mg/kg, po measured for 6 hrs by ELISA; assay type: functional, organism-based; details: dose 5-20 mg/kg
Method in brief: (§3)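 Paw tissue taken from carrageenan-edema rats dosed orally at 5, 10 or 20 mg kg−1. Tissue rinsed in PBS pH 7.4, minced, homogenized, filtered and centrifuged at 2000 rpm for 20 min at 4 °C. Supernatant assayed by ELISA for PGE2, IL-6, TNF-α and IL-10. Data as mean ± SD.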

[6] = Toxicity in Wistar rat assessed as change in serum ALT level at 20 mg/kg, po; assay type: organism-based; details: in vivo
Method in brief: (§4)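 Rats dosed orally in 0.3% Na CMC; retro-orbital blood clotted at room temperature, serum separated at 2000 rpm, 20 min, 4 °C; ALT, AST, creatinine and urea by commercial kits; n = 6 per group, mean ± SD; Tukey test after repeated-measures one-way ANOVA.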

Rattus norvegicus [7] = assay: Anti-inflammatory activity in carrageenan-induced paw edema Wistar rat model assessed as swelling thickness of paw at 10 mg/kg, po measured after 5 hrs by digital vernier caliper (reference value: 8.47 +/- 0.32 millimeter); assay type: functional
Rattus norvegicus [8] = assay: Anti-inflammatory activity in carrageenan-induced paw edema Wistar rat model assessed as swelling thickness of paw at 5 mg/kg, po measured immediately by digital vernier caliper (reference value: 3.48 +/- 0.21 millimeter); assay type: functional
[9] = Toxicity in fasting Wistar rat assessed as ulcer score at 5 mg/kg, po via gavage treated for 3 days consecutively by H and E staining based analysis (reference value: 0); assay type: organism-based; details: in vivo, 72 h, time 3 day; method in brief: as §1
Rattus norvegicus [10] = assay: Anti-inflammatory activity in carrageenan-induced paw edema Wistar rat model assessed as swelling thickness of paw at 10 mg/kg, po measured after 4 hrs by digital vernier caliper (reference value: 8.36 +/- 0.78 millimeter); assay type: functional
[11] = Toxicity in fasting Wistar rat assessed as ulceration at 20 mg/kg, po via gavage treated for 3 days consecutively by H and E staining based analysis (reference value: 0 %); assay type: organism-based; details: in vivo, 72 h, time 3 day; method in brief: as §1
Rattus norvegicus [12] = assay: Anti-inflammatory activity in carrageenan-induced paw edema Wistar rat model assessed as swelling thickness of paw at 20 mg/kg, po measured after 2 hrs by digital vernier caliper (reference value: 8.65 +/- 0.53 millimeter); assay type: functional
Rattus norvegicus [13] = assay: Anti-inflammatory activity in carrageenan-induced paw edema Wistar rat model assessed as swelling thickness of paw at 5 mg/kg, po measured after 4 hrs by digital vernier caliper (reference value: 8.36 +/- 0.78 millimeter); assay type: functional
[14] = Toxicity in fasting Wistar rat assessed as ulcer score at 10 mg/kg, po via gavage treated for 3 days consecutively by H and E staining based analysis (reference value: 0); assay type: organism-based; details: in vivo, 72 h, time 3 day; method in brief: as §1
Rattus norvegicus [15] = assay: Anti-inflammatory activity in arachidonic acid-induced paw edema Wistar rat model assessed as swelling thickness of paw at 20 mg/kg, po measured after 1 hr by digital vernier caliper (reference value: 6.51 +/- 0.37 millimeter); assay type: functional
[16] = Toxicity in Wistar rat assessed as change in serum urea level at 20 mg/kg, po; assay type: organism-based; details: in vivo; method in brief: as §4
Rattus norvegicus [17] = assay: Anti-inflammatory activity in arachidonic acid-induced paw edema Wistar rat model assessed as swelling thickness of paw at 5 mg/kg, po measured after 1 hr by digital vernier caliper (reference value: 6.51 +/- 0.37 millimeter); assay type: functional
[18] = Toxicity in fasting Wistar rat assessed as ulcer index at 10 mg/kg, po via gavage treated for 3 days consecutively by H and E staining based analysis (reference value: 0); assay type: organism-based; details: in vivo, 72 h, time 3 day; method in brief: as §1
Rattus norvegicus [19] = assay: Cardio-protective activity in ISO-treated Wistar rat assessed as decrease in serum cTn-I level at 20 mg/kg, po by ELISA; assay type: functional, organism-based
Method in brief: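 ISO 100 mg kg−1 s.c. rat model, oral treatment after ISO, n = 6 per group; serum from retro-orbital blood (4000 rpm, 4 °C, 10 min); cTn-I by commercial kit; mean ± SD.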

Rattus norvegicus [20] = assay: Anti-inflammatory activity in carrageenan-induced paw edema Wistar rat model assessed as swelling thickness of paw at 20 mg/kg, po measured after 6 hrs by digital vernier caliper (reference value: 8.33 +/- 0.42 millimeter); assay type: functional
Rattus norvegicus [21] = assay: Anti-inflammatory activity in carrageenan-induced paw edema Wistar rat model assessed as inhibition of PGE2 level administered orally measured for 6 hrs by ELISA; assay type: functional, organism-based; details: dose 5-20 mg/kg, route po; method in brief: as §3
Rattus norvegicus [22] = assay: Anti-inflammatory activity in carrageenan-induced paw edema Wistar rat model assessed as swelling thickness of paw at 10 mg/kg, po measured after 6 hrs by digital vernier caliper (reference value: 8.33 +/- 0.42 millimeter); assay type: functional
[23] = Acute toxicity in female Wistar rat assessed as animal mortality up to 500 mg/kg, po measured for 14 days; assay type: organism-based; details: in vivo, 336 h, time 14 day; method in brief: as §2
Rattus norvegicus [24] = assay: Anti-inflammatory activity in carrageenan-induced paw edema Wistar rat model assessed as swelling thickness of paw at 20 mg/kg, po measured after 4 hrs by digital vernier caliper (reference value: 8.36 +/- 0.78 millimeter); assay type: functional
Rattus norvegicus [25] = assay: Anti-inflammatory activity in carrageenan-induced paw edema Wistar rat model assessed as swelling thickness of paw at 20 mg/kg, po measured after 3 hrs by digital vernier caliper (reference value: 8.56 +/- 0.45 millimeter); assay type: functional
Rattus norvegicus [26] = assay: Anti-inflammatory activity in carrageenan-induced paw edema Wistar rat model assessed as swelling thickness of paw at 5 mg/kg, po measured after 5 hrs by digital vernier caliper (reference value: 8.47 +/- 0.32 millimeter); assay type: functional
Rattus norvegicus [27] = assay: Anti-inflammatory activity in arachidonic acid-induced paw edema Wistar rat model assessed as protection against swelling thickness of paw at 10 mg/kg, po measured after 1 hr by digital vernier caliper (reference value: 0 %); assay type: functional
Rattus norvegicus [28] = assay: Anti-inflammatory activity in carrageenan-induced paw edema Wistar rat model assessed as swelling thickness of paw at 10 mg/kg, po measured after 3 hrs by digital vernier caliper (reference value: 8.56 +/- 0.45 millimeter); assay type: functional

Structure (SMILES) | Activity (Rattus norvegicus [1]) [%] | Activity (Rattus norvegicus [2]) [mm] | Activity [3] | Activity [4] | Activity (Rattus norvegicus [5]) | Activity [6] | Activity (Rattus norvegicus [7]) [mm] | Activity (Rattus norvegicus [8]) [mm] | Activity [9] | Activity (Rattus norvegicus [10]) [mm] | Activity [11] [%] | Activity (Rattus norvegicus [12]) [mm] | Activity (Rattus norvegicus [13]) [mm] | Activity [14] | Activity (Rattus norvegicus [15]) [mm] | Activity [16] | Activity (Rattus norvegicus [17]) [mm] | UI [18] | Activity (Rattus norvegicus [19]) | Activity (Rattus norvegicus [20]) [mm] | other results
O=[N+]([O-])c1ccc(-c2nnc(CN3CCN(C(c4ccccc4)c4ccc(Cl)cc4)CC3)o2)cc1 (stereo unspecified) | 55.22 | 5.16 | 0.093 | Non-toxic | Active | Non-toxic | 3.76 | 3.59 | 0.01 | 3.88 | 4.86 | 4.78 | 4.57 | 0.031 | 2.24 | Non-toxic | 2.92 | 3.125 | Active | 3.91 | inhibition (Rattus norvegicus [21]): Dose-dependent-effect; Activity (Rattus norvegicus [22]): 3.89 mm; Activity [23]: Non-toxic; Activity (Rattus norvegicus [24]): 4.32 mm; Activity (Rattus norvegicus [25]): 4.54 mm; Activity (Rattus norvegicus [26]): 4.22 mm; Activity (Rattus norvegicus [27]): 62.33%; Activity (Rattus norvegicus [28]): 4.41 mm
Clc1ccc(-c2nnc(CN3CCN(C(c4ccccc4)c4ccc(Cl)cc4)CC3)o2)cc1 (stereo unspecified) | 56.12 | 5.12 | 0.018 | Non-toxic | Active | Non-toxic | 3.29 | 3.51 | 0 | 3.32 | 1.25 | 4.11 | 4.18 | 0.02 | 1.94 | Non-toxic | 2.86 | 2.083 | Active | 3.41 | inhibition (Rattus norvegicus [21]): Dose-dependent-effect; Activity (Rattus norvegicus [22]): 3.37 mm; Activity [23]: Non-toxic; Activity (Rattus norvegicus [24]): 3.22 mm; Activity (Rattus norvegicus [25]): 3.41 mm; Activity (Rattus norvegicus [26]): 3.98 mm; Activity (Rattus norvegicus [27]): 69.22%; Activity (Rattus norvegicus [28]): 3.47 mm
